These results are taken from ChEMBL document CHEMBL1125486, “Inhibitors of blood platelet cAMP phosphodiesterase. 3. 1,3-Dihydro-2H-imidazo[4,5-b]quinolin-2-one derivatives with enhanced aqueous solubility” (J Med Chem, 1992).

Each structure is given as a SMILES string.

The species entered for data set [1] is Homo sapiens. Description: Inhibition of ADP-induced aggregation of human platelets. It counts as functional.
Data set [2] concerns the target T1, Phosphodiesterase 3 (Homo sapiens, UniProt Q14432+Q13370). The experiment in a line: Inhibition of human platelet c-AMP phosphodiesterase PDE 3.
The species entered for data set [3] is Homo sapiens. Description: Inhibition of ADP induced aggregation of human platelets after 15 min of incubation of the drug with PRP prior to the addition of ADP. It counts as functional. The settings on record: 0.25 h.
The nature of data set [4]: Aqueous solubility. The note with it: water; read-out: S. The format is physicochemical. Summed up:
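Water (0.5 mL) added to 10 mg compound at room temperature, diluted up to […] unless dissolution occurred.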

Data set [5] has as its system Oryctolagus cuniculus. The experiment in a line: Inhibition of laser induced thrombus formation in microvasculature of rabbit ear chamber at a dose of 0.3 mg/kg. The format is functional. Summed up: (§1)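 Conscious rabbits, laser-induced microvessel thrombosis, oral dosing; 10 trials 2 h post-dose compared with 10 predose trials in same rabbit; mean thrombus area, % inhibition; at least three rabbits per compound.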

For data set [6], the system named is Oryctolagus cuniculus. Description: Inhibition of laser induced thrombus formation in microvasculature of rabbit ear chamber at a peroral dose of 0.1 mg/kg. It counts as functional. The settings on record: route oral. The method in brief:
as §1

For data set [7], the system named is Oryctolagus cuniculus. The experiment in a line: Inhibition of laser induced thrombus formation in microvasculature of rabbit ear chamber at dose of 0.03 mg/kg. The format is functional. Summed up: as §1
The species named for data set [8] is Oryctolagus cuniculus. Description: Inhibition of laser induced thrombus formation in microvasculature of rabbit ear chamber. It counts as functional, organism-based. Summed up:
as §1

In data set [9] the target is T1, Phosphodiesterase 3. The experiment in a line: Inhibition of human platelet cAMP Phosphodiesterase PDE 3. Summed up:
(§2)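 Human platelet cAMP PDE enzyme preparation; IC50 read from plots of cAMP hydrolysis against compound concentration; mean of duplicate determinations; BMY 20844 positive control.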

The target in data set [10] is T1, Phosphodiesterase 3. Description: Inhibition of human platelet cAMP phosphodiesterase PDE 3. Summed up: as §2
Data set [11] has as its system Oryctolagus cuniculus. The experiment in a line: Inhibition of laser induced thrombus formation in microvasculature of rabbit ear chamber at a peroral dose of 3 mg/kg. The format is functional. The settings on record: route oral. Summed up: as §1
Data set [12] concerns Oryctolagus cuniculus. The experiment in a line: Inhibition of laser induced thrombus formation in microvasculature of rabbit ear chamber at a peroral dose of 1 mg/kg. The settings on record: route oral. The format is functional. Summed up:
as §1

A short description of data set [13]: Solubility in 0.25 N HCl solution. It counts as physicochemical. The note with it: read-out: S. The method in brief: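 Solubility tested as for water, 0.5 mL solvent on 10 mg solid at room temperature with up to […] dilution, but in 0.25 N HCl solution.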

In the case of `O=C(CCCOc1ccc2[nH]c3nc(O)nc-3cc2c1)N1CCN(CC2CCCCC2)CC1`, in the data set listed under Homo sapiens [1], the response was half-maximal at 510 nM (EC50). Moreover, the values for the IC50 against Phosphodiesterase 3 [2] and in the data set filed under Homo sapiens [3] were 0.4 nM and 100 nM, respectively. For the same molecule, the solubility in data set [4] was above 10000 µg/mL.
The molecule `O=C(CCCOc1ccc2[nH]c3nc(O)nc-3cc2c1)N1CCN(Cc2ccccc2)CC1` showed an IC50 on Phosphodiesterase 3 [2] of 0.7 nM. In the data set with Oryctolagus cuniculus [5], this molecule displayed an inhibition in vivo at 0.3 mg/kg of 64%. For the same molecule, at 0.1 mg/kg the inhibition in vivo in the data set with Oryctolagus cuniculus [6] was 50%. Besides, the solubility in data set [4] is above 10000 µg/mL. Also, the inhibition in vivo at 0.03 mg/kg in the data set with Oryctolagus cuniculus [7] is 41%.
For the molecule `O=C(CCCCOc1ccc2[nH]c3nc(O)nc-3cc2c1)N1CCN(CC2CCCCC2)CC1`, a half-maximal response in the data set filed under Homo sapiens [1] (EC50) required 51 nM. Besides, the IC50 against Phosphodiesterase 3 [2] stood at 0.03 nM; in the data set listed under Oryctolagus cuniculus [8], 0.03 mg/kg. This molecule came in with an inhibition in vivo at 0.1 mg/kg with Oryctolagus cuniculus [6] above 50%. The solubility in data set [4] was above 10000 µg/mL.
With `O=C(CCCOc1ccc2[nH]c3nc(O)nc-3cc2c1)N1CCN(CC(=O)N2CCCC2)CC1`, in the data set listed under Homo sapiens [1], the EC50 is above 56500 nM. On Phosphodiesterase 3 [9], this molecule displayed an IC50 of 6 nM. The solubility in data set [4] is above 10000 µg/mL.
`CCN(CC)c1ccc2[nH]c3nc(O)nc-3cc2c1` had an EC50 in the data set listed under Homo sapiens [1] of 1420 nM. Besides, on Phosphodiesterase 3 [10], the IC50 was determined as 70 nM. The solubility in data set [4] was above 10000 µg/mL.
Take `Oc1nc2cc3cc(N4CCCCC4)ccc3[nH]c-2n1`: a half-maximal response in the data set listed under Homo sapiens [1] (EC50) required 900 nM. The molecule also returned an inhibition in vivo at 3 mg/kg in the data set with Oryctolagus cuniculus [11] of 59%. Also, testing at 1 mg/kg with Oryctolagus cuniculus [12] gave an inhibition in vivo of 32%. Further, in data set [4], the solubility is above 10000 µg/mL.
Regarding `O=C(CCCOc1ccc2[nH]c3nc(O)nc-3cc2c1)N1CCN(c2ncccn2)CC1`, in the data set listed under Homo sapiens [1], it took 1220 nM to reach a half-maximal effect (EC50). In addition, the IC50 against Phosphodiesterase 3 [2] is reported as 7 nM. For the same molecule, the solubility in data set [4] was above 10000 µg/mL.
On the same counts, the results for `O=C(CCCOc1ccc2[nH]c3nc(O)nc-3cc2c1)NC1CN2CCC1CC2` (stereo not drawn) are 12400 nM, 40 nM and above 10000 µg/mL.
On the same counts, the results for `O=C(CCCOc1ccc2[nH]c3nc(O)nc-3cc2c1)N1CCN(Cc2cccs2)CC1` are 380 nM, 0.7 nM and above 10000 µg/mL.
Molecule `CC(C)(C)OC(=O)N1CCN(C(=O)CCCOc2ccc3[nH]c4nc(O)nc-4cc3c2)CC1` returned an EC50 in the data set filed under Homo sapiens [1] of 270 nM. In addition, on Phosphodiesterase 3 [2], the IC50 worked out at 0.3 nM. Besides, in [4], the solubility is below 10000 µg/mL.
On the same counts, the results for `Oc1nc2cc3cc(N4CCN(c5ccccc5)CC4)ccc3[nH]c-2n1` are 8060 nM, 5000 nM and below 10000 µg/mL.
On the same counts, the results for `O=C(CCCOc1ccc2[nH]c3nc(O)nc-3cc2c1)N1CCN(CC2CCCCCC2)CC1` are 290 nM, 0.2 nM and below 10000 µg/mL.
On the same counts, the results for `O=C(CCCOc1ccc2[nH]c3nc(O)nc-3cc2c1)N1CCN(Cc2ccsc2)CC1` are 380 nM, 0.7 nM and above 10000 µg/mL.
For the molecule `O=C(CCCOc1ccc2[nH]c3nc(O)nc-3cc2c1)N1CCN(c2ccccn2)CC1`, it took 670 nM to reach a half-maximal effect in the data set filed under Homo sapiens [1] (EC50). This molecule gave an IC50 at Phosphodiesterase 3 [2] of 5 nM. Further, the solubility in [4] is above 10000 µg/mL.
In the data set listed under Homo sapiens [1], `Cn1c(O)nc2nc3ccc(OCCCC(=O)N4CCN(Cc5ccccc5)CC4)cc3cc21` had a 50% effective concentration (EC50) above 59100 nM. Further, at Phosphodiesterase 3 [2], the IC50 amounted to 30 nM. Besides, the solubility in [4] is above 10000 µg/mL.
As for `CN1CCCC1CCNC(=O)CCCOc1ccc2[nH]c3nc(O)nc-3cc2c1` (stereo not drawn), the EC50 in the data set filed under Homo sapiens [1] came out at 79800 nM. The solubility in data set [13] was above 10000 µg/mL. For the same molecule, the IC50 against Phosphodiesterase 3 [2] came to 20 nM.
`O=C(CCCOc1ccc2[nH]c3nc(O)nc-3cc2c1)NCCN1CCCCC1` gave an EC50 in the data set filed under Homo sapiens [1] of 4500 nM. The molecule further gave an IC50 against Phosphodiesterase 3 [2] of 4 nM. Moreover, the solubility in [4] is above 20000 µg/mL.
On the same counts, the results for `O=C(CCCCCOc1ccc2[nH]c3nc(O)nc-3cc2c1)N1CCN(CC2CCCCC2)CC1` are 710 nM, 0.6 nM and above 10000 µg/mL.
On the same counts, the results for `CN1CCN(C(=O)CCCOc2ccc3[nH]c4nc(O)nc-4cc3c2)CC1` are 8900 nM, 7 nM and above 20000 µg/mL.

A word on the EC50: it is the concentration giving half of the maximal effect. Low values mean an effect from little substance, high ones a need for much substance. For orientation: inhibition in vivo means the percentage by which the read-out fell short of the control. Low values mean little suppression, high ones strong suppression.
